Assays:
Assay type in all cases: cell-based
[1] = biological target: T1, C-X-C chemokine receptor type 4 (Homo sapiens, UniProt P61073); assay: Agonist activity at HA-tagged human CXCR4 receptor expressed in HEK293 cells co-transfected with Galphai1-91-RlucII, Gbeta1, and GFP10-G-gamma1 incubated for 7 mins by Galpha1 protein activation-based BRET assay
Procedure, shortened: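 HEK293 cells (3 × 10^6 per 100 mm dish) co-transfected via polyethylenimine with HA-hCXCR4 plus Gαi1-91-RlucII, Gβ1, GFP10-Gγ1; replated at 24 h, 100 000 cells/well. At 48 h, washed in HBSS/0.1% BSA, exposed to ligand 10−12 to 10−5 M for 7 min, then coelenterazine-400A 5 μM final; BRET2 515/400 nm ratio. EC50 (Gαi dissociation) and Emax from three experiments in triplicate.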

[2] = biological target: T1, C-X-C chemokine receptor type 4; assay: Agonist activity at CXCR4 in human REH cells assessed as optimal concentration causing maximum induction of chemotaxis incubated for 3 hrs by transwell migration assay
Procedure, shortened: (§1)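 REH acute lymphoblastic B-cell leukaemia cells washed in RPMI; 100 000 cells in RPMI + 0.2% BSA seeded on top of 5 μm pore polycarbonate transwell, peptide dilutions in same medium in bottom chamber; 3 h, 37 °C, 5% CO2. Migrated cells in lower chamber counted by automated counter, expressed as % of seeded cells; peak = concentration giving maximal migration. Three experiments in triplicate.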

[3] = biological target: T1, C-X-C chemokine receptor type 4; assay: Displacement of [125I]-CXCL12 from HA-tagged human recombinant CXCR4 expressed in HEK293 cells incubated for 1 hr by gamma-radiation counting analysis
[4] = biological target: T1, C-X-C chemokine receptor type 4; assay: Agonist activity at CXCR4 in human REH cells assessed as induction of chemotaxis incubated for 3 hrs by transwell migration assay; procedure, shortened: as §1

T1 sequence (P61073 whole entry): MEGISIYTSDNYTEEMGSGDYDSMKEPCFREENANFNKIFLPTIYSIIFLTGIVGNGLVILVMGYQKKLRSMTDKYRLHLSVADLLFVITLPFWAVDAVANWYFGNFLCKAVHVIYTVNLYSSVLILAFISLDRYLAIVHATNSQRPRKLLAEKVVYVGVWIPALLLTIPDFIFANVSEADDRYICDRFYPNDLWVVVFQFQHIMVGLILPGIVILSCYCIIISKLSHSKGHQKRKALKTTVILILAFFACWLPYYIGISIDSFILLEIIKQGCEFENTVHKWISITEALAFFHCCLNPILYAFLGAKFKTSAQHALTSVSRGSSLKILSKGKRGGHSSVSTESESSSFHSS

Structure (SMILES)	EC50 [1] [nM]	Emax [1] [%]	Activity [2] [nM]	IC50 [3] [nM]	%max [4] [%]
CC(C)C[C@H](NC(=O)[C@H](CO)NC(=O)[C@@H](NC(=O)[C@@H]1CCCN1C(=O)[C@@H](N)CCCCN)C(C)(C)C)C(=O)N[C@@H](CO)C(=O)N[C@@H](Cc1ccc(O)cc1)C(=O)N[C@@H](CCCNC(=N)N)C(=O)N[C@@H](CO)C(=O)N[C@@H](C)C(=O)NCCCC[C@H](NC(=O)[C@@H]1CSSC[C@H](NC(=O)[C@H](Cc2ccc3ccccc3c2)NC(=O)[C@H](CCCNC(=N)N)NC(=O)[C@@H](N)CCCNC(=N)N)C(=O)N[C@@H](Cc2ccc(O)cc2)C(=O)N[C@@H](CCCNC(=N)N)C(=O)N[C@@H](CCCCN)C(=O)N[C@H](CCCCN)C(=O)N2CCC[C@H]2C(=O)N[C@@H](Cc2ccc(O)cc2)C(=O)N[C@@H](CCCNC(=N)N)C(=O)N[C@@H](CCCNC(=N)N)C(=O)N1)C(=O)O	15	36	100	84	21
CC(C)C[C@H](NC(=O)[C@H](CO)NC(=O)[C@H](Cc1ccc(C(=O)c2ccccc2)cc1)NC(=O)[C@@H]1CCCN1C(=O)[C@@H](N)CCCCN)C(=O)N[C@@H](CO)C(=O)N[C@@H](Cc1ccc(O)cc1)C(=O)NCCOCCOCCOCCC(=O)NCCCC[C@H](NC(=O)[C@@H]1CSSC[C@H](NC(=O)[C@H](Cc2ccc3ccccc3c2)NC(=O)[C@H](CCCNC(=N)N)NC(=O)[C@@H](N)CCCNC(=N)N)C(=O)N[C@@H](Cc2ccc(O)cc2)C(=O)N[C@@H](CCCNC(=N)N)C(=O)N[C@@H](CCCCN)C(=O)N[C@H](CCCCN)C(=O)N2CCC[C@H]2C(=O)N[C@@H](Cc2ccc(O)cc2)C(=O)N[C@@H](CCCNC(=N)N)C(=O)N[C@@H](CCCNC(=N)N)C(=O)N1)C(=O)O	207	75	100	112	40
CC(C)C[C@H](NC(=O)[C@H](CO)NC(=O)[C@@H](NC(=O)[C@@H]1CCCN1C(=O)[C@@H](N)CCCCN)C(C)C)C(=O)N[C@@H](CO)C(=O)N[C@@H](Cc1ccc(O)cc1)C(=O)N[C@@H](C)C(=O)N[C@@H](CO)C(=O)N[C@@H](C)C(=O)NCCCC[C@H](NC(=O)[C@@H]1CSSC[C@H](NC(=O)[C@H](Cc2ccc3ccccc3c2)NC(=O)[C@H](CCCNC(=N)N)NC(=O)[C@@H](N)CCCNC(=N)N)C(=O)N[C@@H](Cc2ccc(O)cc2)C(=O)N[C@@H](CCCNC(=N)N)C(=O)N[C@@H](CCCCN)C(=O)N[C@H](CCCCN)C(=O)N2CCC[C@H]2C(=O)N[C@@H](Cc2ccc(O)cc2)C(=O)N[C@@H](CCCNC(=N)N)C(=O)N[C@@H](CCCNC(=N)N)C(=O)N1)C(=O)O	40	25	10000	300	16
CC(C)C[C@H](NC(=O)[C@H](CO)NC(=O)[C@H](Cc1ccc(C(=O)c2ccccc2)cc1)NC(=O)[C@@H]1CCCN1C(=O)[C@@H](N)CCCCN)C(=O)N[C@@H](CO)C(=O)N[C@@H](Cc1ccc(O)cc1)C(=O)N[C@@H](CCCNC(=N)N)C(=O)N[C@@H](CO)C(=O)N[C@@H](C)C(=O)NCCCC[C@H](NC(=O)[C@@H]1CSSC[C@H](NC(=O)[C@H](Cc2ccc3ccccc3c2)NC(=O)[C@H](CCCNC(=N)N)NC(=O)[C@@H](N)CCCNC(=N)N)C(=O)N[C@@H](Cc2ccc(O)cc2)C(=O)N[C@@H](CCCNC(=N)N)C(=O)N[C@@H](CCCCN)C(=O)N[C@H](CCCCN)C(=O)N2CCC[C@H]2C(=O)N[C@@H](Cc2ccc(O)cc2)C(=O)N[C@@H](CCCNC(=N)N)C(=O)N[C@@H](CCCNC(=N)N)C(=O)N1)C(=O)O	52	75	10	59	72

The remaining molecules from weak to strong by EC50 [1], led by results:

EC50 [1] [nM]	Emax [1] [%]	Activity [2] [nM]	IC50 [3] [nM]	%max [4] [%]	Structure (SMILES)
144	19	10000	368	11.4	CC(C)C[C@H](NC(=O)[C@H](CO)NC(=O)[C@@H](NC(=O)[C@@H]1CCCN1C(=O)[C@@H](N)CCCCN)C(C)C)C(=O)N[C@@H](C)C(=O)N[C@@H](Cc1ccc(O)cc1)C(=O)N[C@@H](CCCNC(=N)N)C(=O)N[C@@H](CO)C(=O)N[C@@H](C)C(=O)NCCCC[C@H](NC(=O)[C@@H]1CSSC[C@H](NC(=O)[C@H](Cc2ccc3ccccc3c2)NC(=O)[C@H](CCCNC(=N)N)NC(=O)[C@@H](N)CCCNC(=N)N)C(=O)N[C@@H](Cc2ccc(O)cc2)C(=O)N[C@@H](CCCNC(=N)N)C(=O)N[C@@H](CCCCN)C(=O)N[C@H](CCCCN)C(=O)N2CCC[C@H]2C(=O)N[C@@H](Cc2ccc(O)cc2)C(=O)N[C@@H](CCCNC(=N)N)C(=O)N[C@@H](CCCNC(=N)N)C(=O)N1)C(=O)O
92	50	10	56	30	CC(C)C[C@H](NC(=O)[C@H](CO)NC(=O)[C@H](C)NC(=O)[C@@H]1CCCN1C(=O)[C@@H](N)CCCCN)C(=O)N[C@@H](CO)C(=O)N[C@@H](Cc1ccc(O)cc1)C(=O)N[C@@H](CCCNC(=N)N)C(=O)N[C@@H](CO)C(=O)N[C@@H](C)C(=O)NCCCC[C@H](NC(=O)[C@@H]1CSSC[C@H](NC(=O)[C@H](Cc2ccc3ccccc3c2)NC(=O)[C@H](CCCNC(=N)N)NC(=O)[C@@H](N)CCCNC(=N)N)C(=O)N[C@@H](Cc2ccc(O)cc2)C(=O)N[C@@H](CCCNC(=N)N)C(=O)N[C@@H](CCCCN)C(=O)N[C@H](CCCCN)C(=O)N2CCC[C@H]2C(=O)N[C@@H](Cc2ccc(O)cc2)C(=O)N[C@@H](CCCNC(=N)N)C(=O)N[C@@H](CCCNC(=N)N)C(=O)N1)C(=O)O
83	60	10	78	43	CC(C)C[C@H](NC(=O)[C@H](CO)NC(=O)[C@@H](NC(=O)[C@@H]1CCCN1C(=O)[C@@H](N)CCCCN)C(C)C)C(=O)N[C@@H](CO)C(=O)N[C@@H](Cc1ccc(F)cc1)C(=O)N[C@@H](CCCNC(=N)N)C(=O)N[C@@H](CO)C(=O)N[C@@H](C)C(=O)NCCCC[C@H](NC(=O)[C@@H]1CSSC[C@H](NC(=O)[C@H](Cc2ccc3ccccc3c2)NC(=O)[C@H](CCCNC(=N)N)NC(=O)[C@@H](N)CCCNC(=N)N)C(=O)N[C@@H](Cc2ccc(O)cc2)C(=O)N[C@@H](CCCNC(=N)N)C(=O)N[C@@H](CCCCN)C(=O)N[C@H](CCCCN)C(=O)N2CCC[C@H]2C(=O)N[C@@H](Cc2ccc(O)cc2)C(=O)N[C@@H](CCCNC(=N)N)C(=O)N[C@@H](CCCNC(=N)N)C(=O)N1)C(=O)O
74	47	100	90	45	CC(C)C[C@H](NC(=O)[C@H](CO)NC(=O)[C@H](Cc1cc2cccc3ccc4cccc1c4c32)NC(=O)[C@@H]1CCCN1C(=O)[C@@H](N)CCCCN)C(=O)N[C@@H](CO)C(=O)N[C@@H](Cc1ccc(O)cc1)C(=O)N[C@@H](CCCNC(=N)N)C(=O)N[C@@H](CO)C(=O)N[C@@H](C)C(=O)NCCCC[C@H](NC(=O)[C@@H]1CSSC[C@H](NC(=O)[C@H](Cc2ccc3ccccc3c2)NC(=O)[C@H](CCCNC(=N)N)NC(=O)[C@@H](N)CCCNC(=N)N)C(=O)N[C@@H](Cc2ccc(O)cc2)C(=O)N[C@@H](CCCNC(=N)N)C(=O)N[C@@H](CCCCN)C(=O)N[C@H](CCCCN)C(=O)N2CCC[C@H]2C(=O)N[C@@H](Cc2ccc(O)cc2)C(=O)N[C@@H](CCCNC(=N)N)C(=O)N[C@@H](CCCNC(=N)N)C(=O)N1)C(=O)O
65	41	10	69	16	CC(C)C[C@H](NC(=O)[C@H](CO)NC(=O)[C@@H](NC(=O)[C@@H]1CCCN1C(=O)[C@@H](N)CCCCN)C(C)C)C(=O)N[C@@H](CO)C(=O)N[C@@H](Cc1ccccc1)C(=O)N[C@@H](CCCNC(=N)N)C(=O)N[C@@H](CO)C(=O)N[C@@H](C)C(=O)NCCCC[C@H](NC(=O)[C@@H]1CSSC[C@H](NC(=O)[C@H](Cc2ccc3ccccc3c2)NC(=O)[C@H](CCCNC(=N)N)NC(=O)[C@@H](N)CCCNC(=N)N)C(=O)N[C@@H](Cc2ccc(O)cc2)C(=O)N[C@@H](CCCNC(=N)N)C(=O)N[C@@H](CCCCN)C(=O)N[C@H](CCCCN)C(=O)N2CCC[C@H]2C(=O)N[C@@H](Cc2ccc(O)cc2)C(=O)N[C@@H](CCCNC(=N)N)C(=O)N[C@@H](CCCNC(=N)N)C(=O)N1)C(=O)O
56	81	10	25	50	CC(C)C[C@H](NC(=O)[C@H](C)NC(=O)[C@@H](NC(=O)[C@@H]1CCCN1C(=O)[C@@H](N)CCCCN)C(C)C)C(=O)N[C@@H](CO)C(=O)N[C@@H](Cc1ccc(O)cc1)C(=O)N[C@@H](CCCNC(=N)N)C(=O)N[C@@H](CO)C(=O)N[C@@H](C)C(=O)NCCCC[C@H](NC(=O)[C@@H]1CSSC[C@H](NC(=O)[C@H](Cc2ccc3ccccc3c2)NC(=O)[C@H](CCCNC(=N)N)NC(=O)[C@@H](N)CCCNC(=N)N)C(=O)N[C@@H](Cc2ccc(O)cc2)C(=O)N[C@@H](CCCNC(=N)N)C(=O)N[C@@H](CCCCN)C(=O)N[C@H](CCCCN)C(=O)N2CCC[C@H]2C(=O)N[C@@H](Cc2ccc(O)cc2)C(=O)N[C@@H](CCCNC(=N)N)C(=O)N[C@@H](CCCNC(=N)N)C(=O)N1)C(=O)O

— ChEMBL document CHEMBL3860039, “Structure-Activity Relationship and Signaling of New Chimeric CXCR4 Agonists” (J Med Chem, 2016)
